Laboratory results as given in the EternaBench riboswitch data.

System: MS2 coat protein
Assay: apparent Kd, MS2 coat protein; higher = weaker binding; RNA-MaP array; FMN 200 µM where present
Method in brief: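 Each design was made on Illumina sequencing-chip clusters by stalled E. coli RNA polymerase and titrated with SNAP-549-labelled MS2 coat protein from 0.7 or 1.5 nM, doubling to 3 µM, in the absence and then the presence of constant ligand. The buffer was 100 mM Tris-HCl pH 7.5, 80 mM KCl, 4 mM MgCl2, BSA, DTT, yeast tRNA and Tween-20. The apparent Kd is the median of filtered per-cluster fits of binding curves, with green signal normalised to red-channel RNA signal and control-cluster median Fmax.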

[1] = designed as: OFF switch for flavin mononucleotide, no ligand
[2] = ligand present: flavin mononucleotide, designed as: OFF switch for flavin mononucleotide
[3] = designed as: ON switch for flavin mononucleotide, no ligand
[4] = ligand present: flavin mononucleotide, designed as: ON switch for flavin mononucleotide

GUUUUGGGAGGAUAUAUGUGGAUUAUUUUUGUAUGUUGUUUACAUGAGGAUCACCCAUGUAGAAGGUCUAGAGC
apparent Kd [1]: 102 nM | apparent Kd [2]: 211 nM

AAGGAUAGAGGAUAUACAUAGAUACAGAUUCAUGUAGAAUUACAUGAGGAUCACCCAUGUAGAAGGCUAUCCUA
apparent Kd [1]: 635 nM | apparent Kd [2]: 29 nM

GGAUGACAAAGUCAUCCAUAACGAACAUGAGGAUCACCCAUGUAGGAUAUGCUACUCAAAGAGUAGCAGAAGGACAUGUGCCUU
apparent Kd [1]: 36 nM | apparent Kd [2]: 239 nM

UAUGGUUAAGUCAGGAUAUACGUGCAGUUUUCUGAGUAGAAGGGACAUGAGGAUCACCCAUGUAUGGUAGUGUU
apparent Kd [1]: 72.2 nM | apparent Kd [2]: 73.6 nM

GCCUAACAUGAGGAUCACCCAUGUCGUGGGUUGUUAGGAUAUGGACCGCAAAACGCGGUACCAGAAGGAAUAGAAA
apparent Kd [3]: 555 nM | apparent Kd [4]: 297 nM

GUCAGCUCGUGAGGAUAUACAACACUGCUUCGGCAGUGUAUUAAGAUCACAUGAGGAUCACCCAUGUAGAAGGCACGAGCUGAG
apparent Kd [1]: 13 nM | apparent Kd [2]: 200 nM

GGAUGACAAAGUCAUCCAAUACGAACAUGAGGAUCACCCAUGUAGGAUAUGCUACAUGAGGAUCACCAGAAGGACAUGUGCCUU
apparent Kd [1]: 123 nM | apparent Kd [2]: 135 nM

GCGAUGAUCGAGAAGGCCACUACAUGAGGAUCACCCAUGUCGUGGUGUAUUGGAGGAUAUCGAUCGGCGUCUCAUGAGGACAUA
apparent Kd [1]: 4.65 nM | apparent Kd [2]: 5.78 nM

AACAGCUCGUCAGGAUAUACAACACUGCUUCGGCAGAAUGAUAAGAUAACAUGAGGAUCACCCAUGUAGAAGGGACGAGCUGAA
apparent Kd [1]: 6.01 nM | apparent Kd [2]: 8.32 nM

UUCAGCUCGUGAGGAUAUACAUGUGCUGGAUACAGCACUAUUAUGUUCACAUGAGGAUCACCCAUGUAGAAGGCACGAGCUGAG
apparent Kd [1]: 16.6 nM | apparent Kd [2]: 21.4 nM

CUUUUGUUAGGAUAUUAGUAGUAAAUAAAUAAAAUUACUACUGAGAAGGCACAUGAGGAUCACCCAUGUUCCUC
apparent Kd [1]: 26 nM | apparent Kd [2]: 31.4 nM

CUAUCAAGCAAGGAUAUGCAAUUUAUUAUUUAUGCAGAAGGUGCAACAUGAGGAUCACCCAUGUUUCUGGGUUU
apparent Kd [1]: 51.5 nM | apparent Kd [2]: 91.5 nM

AAGUGUGCCUAGGAUAUGUUCGGCCAAGGUCAUACAGAAGGAGGCACAUGAGGAUCACCCAUGUAGUGUCCAAC
apparent Kd [1]: 118 nM | apparent Kd [2]: 29.4 nM

CGCUGUCACGCAGGAUAUGCAUUGGAUUACAAUGCAGAAGGGCGAUAACAUGAGGAUCACCCAUGUGUAGACAGUGAAGAAGAG
apparent Kd [3]: 145 nM | apparent Kd [4]: 27.2 nM

GCCAUCAUAUGAGGAUAUGACACCGAAACGGUGUCAGAAGGCAUGUCGAUAGACAUGAGGAUCACCCAUGUAUUAAUGAUGGCA
apparent Kd [3]: 1090 nM | apparent Kd [4]: 95.1 nM

GGGCUCGGAGGAUAUACAAUGGGCCCGGGAAACCGGGCCCUACAUGAGGAUCACCCAUGUAGAAGGUCGGGCUC
apparent Kd [1]: 16.4 nM | apparent Kd [2]: 24.8 nM

UUGGACGUCGUAGGAUAUGUAGGAUAUUCCUACAUGAGGAUCACCCAUGUUGACAUAGAAGAAGGACAGAAGGACGAUGUCCAU
apparent Kd [3]: 88.3 nM | apparent Kd [4]: 4.86 nM

GCACUGGAUGUAGGAUAUCAGGACGAUAAGUCCUGAGAAGGACAUGAGGAUCACCCAUGUGUUAAAACCAGUGCAUAUAAUAUA
apparent Kd [1]: 13.8 nM | apparent Kd [2]: 20.6 nM

UGGUAACAUGAGGAUCACCCAUGUCAGGAUAUCAGUAAGAAUAGAUGAGAGUAGAAGAUGAGAAGGGACUAUAU
apparent Kd [1]: 29.4 nM | apparent Kd [2]: 24.4 nM

GAAAAACAUGAGGAUCACCCAUGUGUAAACAAGGGAGGAUAUACAAAGACGUAAGUCAAAGUAGAAGGCCUAAAAG
apparent Kd [3]: 25 nM | apparent Kd [4]: 9.6 nM

GCUGUCGCAUGAGGAUAUGGUCAGCUUUGCUGACCAGAAGGCAUGUCAAUAGACAUGAGGAUCACCCAUGUAGUAAAGACGGCU
apparent Kd [3]: 313 nM | apparent Kd [4]: 32.4 nM

UCACAGGGAGGAUAUACAUGAGGAUCACCCAUGUGAAUCUUCGACCUGCAGGUACUUUGUAGAAGGCCCAGUGG
apparent Kd [1]: 107 nM | apparent Kd [2]: 123 nM

UUUUCGCGCGCAGGAUAUCCCAUGUGGUUCACACAUGAGGAUCACCCAUGUUUCACCCAUGUGCGGGAGAAGGGUGCGCGUUUC
apparent Kd [3]: 368 nM | apparent Kd [4]: 189 nM

CCUAAGGACACAGGAUAUAGCGUGGUGGCCGGACUCCAACAGCGAGCGGCGCUAGAAGGGUGACCACAUGAGGAUCACCCAUGU
apparent Kd [3]: 709 nM | apparent Kd [4]: 370 nM

UGAUCUAUGUAGAAGGCCCAUAUCUAUAUUUAGGGAGGAUAUACAUGAGGAUCACCCAUGUAUAGAGCUAGUGGACUGGUCACC
apparent Kd [1]: 37.7 nM | apparent Kd [2]: 48.1 nM

GCGAAUUAGUGAGGAUAUACAUAAUUUAAAACUGUAGAAGGCACAAUCCUCAAGACAUGAGGAUCACCCAUGUGGUAUUACGCU
apparent Kd [1]: 138 nM | apparent Kd [2]: 861 nM

UCAGGUCGGGAAGGAUAUCGGCCGCGAAGAGCUCGAGAAGGUCCCGACAUGAGGAUCACCCAUGUUGAAGGGUCCUAACGUGCC
apparent Kd [1]: 158 nM | apparent Kd [2]: 93.4 nM
